Source: PubChem BioAssay
Hits are enriched below; roughly 2.7% of the tested compounds scored in any of these assays.
MC4R antag cAMP: MC4R antagonists of cAMP signaling, primary screen, cell-based, TR-FRET, antagonist arm of biased-ligand search. MC4R-expressing cells, MTII-stimulated cAMP, LANCE TR-FRET. actives 0.48% (n = 360,000). AID 540295, 2011. inhibition, % at 6.5 µM;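 active = inhibition above its plate's cutoff, the mean of tested wells on that plate plus 3 SD, cut at about 29% in these data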;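 also: 0% = Melanotan II alone and 100% = Melanotan II plus saturating MCL0020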
Target sequence (P32245 whole entry, looked up): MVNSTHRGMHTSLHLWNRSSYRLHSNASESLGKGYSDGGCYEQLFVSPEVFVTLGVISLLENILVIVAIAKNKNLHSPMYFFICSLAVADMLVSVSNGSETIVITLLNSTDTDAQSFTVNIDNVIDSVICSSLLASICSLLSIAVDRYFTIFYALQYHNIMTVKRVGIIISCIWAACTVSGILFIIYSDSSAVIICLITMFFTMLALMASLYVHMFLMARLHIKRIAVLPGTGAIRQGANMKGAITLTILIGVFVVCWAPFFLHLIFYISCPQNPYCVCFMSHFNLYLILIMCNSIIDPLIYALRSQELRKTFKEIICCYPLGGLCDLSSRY
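Material: human MC4R-expressing U2OS cells. Probe or stimulus: Melanotan II challenge. Dosing: 6.5 µM single dose. Times: 30-min compound, 1-h challenge, 1-h detection, room temperature. Technique: TR-FRET with Eu-cAMP and labeled anti-cAMP, 671 nm. Replication: singlicate.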
Rev-erbA mod: modulators of Rev-erb alpha DNA binding, primary screen, biochemical, FITC-DNA, fluorescence polarization, uHTS; Nuclear receptor subfamily 1 group D member 1 (Homo sapiens), P20393; AID 1259318, 2017; Rev-erbα–FITC-DNA binding, 90 min; actives 0.79% (n = 370,000); activity, % at 10 µM;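 active = activity above about 14%, limit read from the data; passing the limit was not always enough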;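 also: 0% = DMSO wells with 35 nM protein and 100% = DMSO wells with 750 nM protein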
PG9 binder: binders of HIV-1 gp120 antibody PG9, primary screen, biochemical, TR-FRET; HIV-1 gp120 / PG9 antibody interaction; TR-FRET gp120-PG9 antibody binding; inhibition, % at 6.7 µM; actives 0.43% (n = 360,000); in the data active = inhibition above about 8.5%
NR2E3 ag-1: NR2E3 agonists in two-hybrid cells, primary screen, cell-based, luminescence, CHO-S, Gal4-NCOR/VP16-NR2E3 | Photoreceptor-specific nuclear receptor (Homo sapiens), Q9Y5X4 | luciferase | inhibition of corepressor binding, % at 3.98 µM | actives 0.35% (n = 360,000) | AID 602229, 2012;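 active = inhibition above the mean of all tested compounds plus 3 SD, cut at about 70% in these data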;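 also: 0% = DMSO with NR2E3 transfected cells and 100% = cells lacking NR2E3 construct; higher means lower luciferase signal from less NR2E3 corepressor binding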
Target sequence (Q9Y5X4 whole entry, looked up, the tested form may be a part): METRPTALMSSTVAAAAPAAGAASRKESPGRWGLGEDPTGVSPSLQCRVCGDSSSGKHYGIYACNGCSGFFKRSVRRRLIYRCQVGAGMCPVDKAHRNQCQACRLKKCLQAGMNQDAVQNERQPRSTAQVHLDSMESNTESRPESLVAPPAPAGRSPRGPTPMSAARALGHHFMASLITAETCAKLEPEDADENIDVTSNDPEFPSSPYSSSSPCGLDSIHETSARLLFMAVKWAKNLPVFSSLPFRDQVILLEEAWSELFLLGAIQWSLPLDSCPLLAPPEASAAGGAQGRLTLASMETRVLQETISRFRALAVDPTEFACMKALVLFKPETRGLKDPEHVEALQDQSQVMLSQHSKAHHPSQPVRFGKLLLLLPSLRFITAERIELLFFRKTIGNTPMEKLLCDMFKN
NR2E3 ag-2: inhibitors of NR2E3-RetCOR corepressor binding, primary screen, NR2E3 agonist project, biochemical, TR-FRET, GST-NR2E3, biotin-RetCOR; actives 0.12% (n = 320,000); AID 2300, 2010; inhibition of corepressor binding, % at 4.78 µM; 1536-well;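 active = percent inhibition above the cutoff of mean plus 3 SD of all tested compounds, set per screening campaign, cut at about 20% in these data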;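 also: 0% = DMSO wells and 100% = biotin wells as full block of FRET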
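Material – GST-tagged NR2E3 plus biotinylated RetCOR corepressor · Quantity – NR2E3 fusion 1.35 nM · Times – 5 h incubation at 4 °C · Medium – pH 7.5 Tris-based buffer · Technique – TR-FRET, Eu(K)-anti-GST donor, streptavidin-D2 acceptor, ex 340, em 617/671 nm · Benchmarks – high control biotin, low control 0.6% DMSO · Format – 1536-well plates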
MC4R ag barr: MC4R agonists recruiting beta-arrestin, primary screen, cell-based, luminescence, agonist arm of biased-ligand search. Melanocortin receptor 4 (Homo sapiens), P32245. U2OS MC4R beta-arrestin complementation; percent of melanotan II response, DMSO zero. activation, % at 8.9 µM. actives 0.98% (n = 360,000). AID 540308, 2011;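 active = activation above a per-plate cutoff, the mean activation of sample wells on that plate plus 3 SD, cut at about 8% in these data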
NR2E3 ag conf: NR2E3 agonist confirmation in cells, cell-based, luminescence, CHO-S two-hybrid | shares compounds with NR2E3 ag-1 | CHO-S mammalian two-hybrid NR2E3-NCOR, luciferase luminescence | inhibition, % at 3.98 µM | actives 51% (n = 2,300);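 active = average inhibition above a cutoff equal to the mean inhibition of all tested compounds plus one SD, cut at about 70% in these data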;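 also: 0% = DMSO in NR2E3 cells and 100% = DMSO in cells lacking NR2E3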
VP16 counter: GAL4-VP16 reporter modulators, confirmation, counter-screen for NR2E3 agonist project, cell-based, luminescence, CHO-S, high throughput. shares compounds with NR2E3 ag-1. AID 624379, 2012. inhibition, % at 3.98 µM. CHO-S GAL4-VP16 luciferase reporter. actives 29% (n = 2,300);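 active = mean inhibition above a cutoff equal to the average over all tested compounds plus one standard deviation, cut at about 70% in these data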;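 also: luciferase from a UAS reporter driven by GAL4-VP16 transactivation; 0% = DMSO with VP16-transfected cells and 100% = DMSO with cells lacking VP16; higher means less reporter light so more repression of VP16 activity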
Starred values were filed as active, the others as inactive.

What do the screens show for `CCCOC(=O)c1ccc(Oc2cn[nH]c2-c2ccc(O)cc2O)cc1`?
MC4R antag cAMP: -4.5; Rev-erbA mod: 9.8; PG9 binder: -0.2; NR2E3 ag-1: 57.9; NR2E3 ag-2: 2.5; MC4R ag barr: 9.5*; NR2E3 ag conf: 4.5; VP16 counter: 34.0

How did N#CC[C@H](Cc1ccccc1)N1CCN(CCc2ccccc2)CCC1=O do in these assays?
MC4R antag cAMP: 1.7; Rev-erbA mod: -2.9; PG9 binder: 1.2; NR2E3 ag-1: 5.9; NR2E3 ag-2: 1.5; MC4R ag barr: -1.3

Results for COc1ccc(NC(=O)c2ccc(-c3ccccc3)cc2)cc1NS(=O)(=O)c1ccc(F)cc1 ?
MC4R antag cAMP: -2.3; Rev-erbA mod: -6.5; PG9 binder: -1.7; NR2E3 ag-1: 68.8; NR2E3 ag-2: 0.3; MC4R ag barr: -1.8; NR2E3 ag conf: -4.8; VP16 counter: 21.1

Results for O=c1c2sc3nc(N4CCOCC4)c4c(c3c2ncn1-c1ccccc1)CCCC4 ?
MC4R antag cAMP: -0.9; Rev-erbA mod: 3.2; PG9 binder: 1.1; NR2E3 ag-1: -31.0; NR2E3 ag-2: 3.0; MC4R ag barr: -2.5

Results for COc1cccc(CN(C)C(=O)c2cccc(S(=O)(=O)N3CCN(c4ccccc4)CC3)c2)c1OC ?
MC4R antag cAMP: 8.2; Rev-erbA mod: -2.9; PG9 binder: 1.0; NR2E3 ag-1: 55.1; MC4R ag barr: 0.7; NR2E3 ag conf: 81.2*; VP16 counter: 58.3

How did O=C(O)c1cc([N+](=O)[O-])ccc1NCCCc1ccccc1 do in these assays?
MC4R antag cAMP: 4.1; Rev-erbA mod: -4.0; PG9 binder: -0.3; NR2E3 ag-1: -37.8; NR2E3 ag-2: 3.1; MC4R ag barr: -1.4

Results for COCCCN1C(=O)C(CC(=O)NC2CCCCC2)CC(C(=O)N(C(C)C)C(C)C)=C1C (centres undefined) ?
Rev-erbA mod: 3.4; PG9 binder: 1.6; NR2E3 ag-1: 20.7

Results for O=C(NC(=S)Nc1ccc2c(c1)OCCO2)c1cccc(Br)c1 ?
MC4R antag cAMP: 4.5; Rev-erbA mod: 0.9; PG9 binder: -0.9; NR2E3 ag-1: -123.0; NR2E3 ag-2: -2.0; MC4R ag barr: -0.8

What do the screens show for `CCCCCCC(=O)N1C/C=C\C(c2ccc(OC)cc2)N(Cc2ccc(F)cc2)C(=O)C1` (centres undefined)?
MC4R antag cAMP: 9.3; Rev-erbA mod: -0.6; PG9 binder: 1.0; NR2E3 ag-1: 60.3; NR2E3 ag-2: -1.8; MC4R ag barr: 2.2; NR2E3 ag conf: 61.3; VP16 counter: 43.1

What do the screens show for `CN=C(NC#N)SCC(=O)c1ccc(Cl)cc1Cl`?
MC4R antag cAMP: -2.5; Rev-erbA mod: 0.8; PG9 binder: -1.1; NR2E3 ag-1: 6.6; NR2E3 ag-2: 0.0; MC4R ag barr: -2.6

What do the screens show for `Cc1ccc(/C=C2\SC(=S)N(CCCC(=O)NNC(=O)c3ccccc3O)C2=O)cc1`?
MC4R antag cAMP: 5.4; Rev-erbA mod: 0.0; PG9 binder: 0.4; NR2E3 ag-1: 69.4; NR2E3 ag-2: 0.1; MC4R ag barr: 1.8; NR2E3 ag conf: 67.2; VP16 counter: 73.0*

What do the screens show for `CC(=C\c1ccccc1)/C=C1/SC(=O)N(CCCC(=O)Nc2ccc(C(=O)O)cc2)C1=O`?
MC4R antag cAMP: 10.2; Rev-erbA mod: -2.6; PG9 binder: -1.4; NR2E3 ag-1: 72.8*; NR2E3 ag-2: 2.2; MC4R ag barr: -3.2; NR2E3 ag conf: 9.7; VP16 counter: 76.1*

Results for CC(C)Cn1c(SCC(=O)Nc2ncccn2)nc2ccccc21 ?
MC4R antag cAMP: -2.1; Rev-erbA mod: 2.3; PG9 binder: -0.9; NR2E3 ag-1: -7.3; NR2E3 ag-2: 0.7; MC4R ag barr: -0.7

How did Cc1ccc(NS(=O)(=O)c2ccc(-n3cccn3)cc2)cc1C do in these assays?
MC4R antag cAMP: 10.5; Rev-erbA mod: -1.8; PG9 binder: 1.1; NR2E3 ag-1: 56.8; NR2E3 ag-2: 3.9; MC4R ag barr: 9.4*; NR2E3 ag conf: 59.0; VP16 counter: 52.3

How did C=CCn1c(O)c(N=NC(=S)Nc2ccccc2C)c2cc(S(=O)(=O)N3CCOCC3)ccc21 do in these assays?
MC4R antag cAMP: 16.8; Rev-erbA mod: 0.6; PG9 binder: -1.2; NR2E3 ag-1: 62.9; NR2E3 ag-2: 1.4; MC4R ag barr: -3.3; NR2E3 ag conf: 23.0; VP16 counter: 25.9

Results for Nc1nc(-c2ccccc2)nn1C(=O)Cc1ccccc1 ?
MC4R antag cAMP: 2.4; Rev-erbA mod: -0.2; PG9 binder: 1.1; NR2E3 ag-1: 81.7*; NR2E3 ag-2: 2.6; MC4R ag barr: -1.2; NR2E3 ag conf: 1.2; VP16 counter: -2.8

How did Cc1ccc(NC(=O)Cc2ccc(-n3cccc3)cc2)c(C)c1 do in these assays?
MC4R antag cAMP: 0.5; Rev-erbA mod: -2.1; PG9 binder: 1.4; NR2E3 ag-1: -29.6; NR2E3 ag-2: -1.4; MC4R ag barr: 2.3

How did CCC(=O)c1c[nH]c(C(=O)NCc2cccnc2)c1 do in these assays?
MC4R antag cAMP: 2.1; Rev-erbA mod: -0.8; PG9 binder: 2.0; NR2E3 ag-1: -28.0; NR2E3 ag-2: 1.2; MC4R ag barr: -1.1

How did CC(=O)OC1c2ccccc2C(=O)N1Cc1ccccc1 (centres undefined) do in these assays?
MC4R antag cAMP: 0.8; Rev-erbA mod: 0.8; PG9 binder: 0.8; NR2E3 ag-1: 74.8*; NR2E3 ag-2: -2.2; MC4R ag barr: -1.0; NR2E3 ag conf: -1.3; VP16 counter: 2.7

What do the screens show for `O=C(Nc1ccc(Cl)c(Cl)c1)c1cccc(S(=O)(=O)NCc2cccnc2)c1`?
MC4R antag cAMP: 10.5; Rev-erbA mod: 6.4; PG9 binder: -1.3; NR2E3 ag-1: 55.4; NR2E3 ag-2: -2.4; MC4R ag barr: -2.8; NR2E3 ag conf: 84.3*; VP16 counter: 71.5*

What do the screens show for `CC1CCN(C(=O)COC(=O)CCc2c[nH]c3ccccc23)CC1`?
MC4R antag cAMP: -4.0; Rev-erbA mod: -1.2; PG9 binder: -1.8; NR2E3 ag-1: -19.4; NR2E3 ag-2: 2.5; MC4R ag barr: -1.2
